# Legend:
# [1] = (§1) Minimum inhibitory concentration against Trichophyton asteroides; format: functional; conditions: Trichophyton benhamiae
# Outline: (§2)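 Broth microdilution in Sabouraud's glucose broth. Final inocula 1×10^5 cells/mL for the yeast (C. albicans) and 1×10^5 conidia/mL for the mold (A. fumigatus) and the dermatophyte (T. asteroides). MIC read as the fungistatic end point. Lowest value of duplicated experiments.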
# [2] = test system: Aspergillus fumigatus; assay: Minimum inhibitory concentration (MIC) against Aspergillus fumigatus; format: functional; outline: as §2
# [3] = test system: Candida albicans; assay: Minimum inhibitory concentration (MIC) against Candida albicans; format: functional; outline: as §2
# [4] = test system: Trichophyton benhamiae; assay: Minimum inhibitory concentration against Trichophyton mentagrophytes IFO 5810; format: functional, Arthroderma benhamiae
# Outline: (§3)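 Agar dilution on Sabouraud's glucose agar. Inocula 1×10^6 cells/mL for the yeast strains (C. albicans IFO 1060, 1388) and 1×10^6 conidia/mL for the dermatophytes (T. mentagrophytes IFO 5809, 5810; T. rubrum IFO 5467, 5807). MIC in μg/mL, lowest value of duplicated experiments.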
# [5] = test system: Trichophyton benhamiae; assay: as §1; format: functional; outline: as §2
# [6] = test system: Trichophyton benhamiae; assay: Minimum inhibitory concentration against Trichophyton mentagrophytes IFO 5809; format: functional, Arthroderma benhamiae; outline: as §3
# [7] = test system: Trichophyton rubrum; assay: Minimum inhibitory concentration against Trichophyton rubrum IFO 5807; format: functional; outline: as §3
# [8] = test system: Candida albicans; assay: Minimum inhibitory concentration against Candida albicans IFO 1388; format: functional; outline: as §3
# [9] = test system: Candida albicans; assay: Inhibition of pseudomycelium formation of Candida albicans.; format: functional; conditions: read-out: MEC
# Outline: (§4)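 C. albicans KE-2 (clinical isolate), final inoculum 1×10^6 yeast cells/mL in EMEM with 20% calf serum. Compounds serially diluted by the microtiter dilution system used for MICs. After incubation, wells Giemsa-stained (5% in phosphate buffer) and examined microscopically. MEC (μg/mL) = lowest concentration preventing typical pseudomycelium formation. Lowest value of duplicated experiments.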
# [10] = test system: Candida albicans; assay: Minimum inhibitory concentration against Candida albicans IFO 1060; format: functional; outline: as §3
# [11] = test system: Trichophyton rubrum; assay: Minimum inhibitory concentration against Trichophyton rubrum IFO 5467; format: functional; outline: as §3
# [12] = test system: Trichophyton rubrum; assay: Minimum inhibitory concentration against Trichophyton rubrum IFO 5467
# [13] = test system: Candida albicans; assay: Inhibitory effect on pseudomycelium formation of candida albicans.; format: functional; conditions: read-out: MEC; outline: as §4
# [14] = test system: Trichophyton benhamiae; assay: Minimum inhibitory concentration against Trichophyton mentagrophyte IFO 5809; format: functional; outline: as §3
# [15] = test system: Trichophyton benhamiae; assay: Minimum inhibitory concentration against Trichophyton mentagrophyte IFO 5810; format: functional; outline: as §3
# [16] = test system: Aspergillus fumigatus; assay: (§5) Minimum inhibitory concentration against Aspergillus fumigatus; format: functional; outline: as §2
# [17] = as §5; format: functional, trichophyton asteroides; conditions: Trichophyton benhamiae; outline: as §2
Structure (SMILES),MIC [1] [µg/mL],MIC [2] [µg/mL],MIC [3] [µg/mL],MIC [4] [µg/mL],MIC [5] [µg/mL],MIC [6] [µg/mL],MIC [7] [µg/mL],MIC [8] [µg/mL],MIC [10] [µg/mL],MIC [11] [µg/mL],other results
C=C(c1ccccc1OCc1ccsc1Cl)n1ccnc1,–,1.6,6.2,0.8,0.1,1.6,0.8,12.5,12.5,0.4,minimal effective concentration [9]: 0.8 µg/mL
CC=C(c1ccccc1OCc1ccc(Cl)c(Cl)c1)n1ccnc1,–,0.4,6.2,0.8,0.1,0.8,0.8,12.5,6.3,0.8,–
c1ccc(C(c2ccccc2)(n2ccnc2)n2ccnc2)cc1,0.8,> 100,> 100,–,–,–,–,–,–,–,–
CC(C)(n1ccnc1)n1ccnc1,> 100,–,> 100,–,–,–,–,–,–,–,MIC [16]: > 100 µg/mL
C/C=C(/c1ccccc1OCc1ccc(Cl)cc1)n1ccnc1,–,3.1,6.2,0.8,0.1,1.6,1.6,12.5,12.5,0.8,–
CC(c1cccc(OCc2ccc(Cl)cc2)c1)(n1ccnc1)n1ccnc1,–,> 100,> 100,–,–,–,–,–,–,–,MIC [17]: > 100 µg/mL
CC(c1ccc(Cl)cc1)(n1ccnc1)n1ccnc1,> 100,> 100,> 100,–,–,–,–,–,–,–,–

# Continued, in another order:
MIC [1] [µg/mL],MIC [2] [µg/mL],MIC [3] [µg/mL],MIC [4] [µg/mL],MIC [5] [µg/mL],MIC [6] [µg/mL],MIC [7] [µg/mL],MIC [8] [µg/mL],MIC [10] [µg/mL],MIC [11] [µg/mL],Structure (SMILES),other results
> 100,> 100,> 100,–,–,–,–,–,–,–,c1ccc(C(n2ccnc2)n2ccnc2)cc1,–
–,3.1,6.2,1.6,0.1,1.6,0.8,12.5,12.5,–,C=C(c1cc(Cl)ccc1OCc1ccccc1)n1ccnc1,MIC [12]: 1.6 µg/mL
–,0.4,25,–,0.1,–,–,–,–,–,C=C(c1ccccc1OCCc1ccc(Cl)cc1)n1ccnc1,minimal effective concentration [13]: 1.25 µg/mL
0.1,0.8,50,–,–,–,–,–,–,–,C=C(c1ccccc1SCc1ccc(Cl)cc1)n1ccnc1,–
–,–,–,–,–,–,0.8,12.5,6.3,0.8,Clc1ccccc1C(c1ccccc1)(c1ccccc1)n1ccnc1 [CLOTRIMAZOLE],MIC [14]: 0.8 µg/mL; MIC [15]: 0.4 µg/mL
> 100,> 100,> 100,–,–,–,–,–,–,–,CC(c1ccccc1)(n1ccnc1)n1ccnc1,–
–,6.2,3.1,0.8,0.1,1.6,0.8,12.5,12.5,1.6,CC(C)=C(c1ccccc1OCc1ccc(Cl)cc1)n1ccnc1,–
–,3.1,6.2,0.8,0.1,1.6,0.8,12.5,6.3,0.8,C=C(c1ccccc1OCc1ccc(Cl)cc1)n1ccnc1,–

# From ChEMBL document CHEMBL1123801, “Synthesis and antifungal activity of new 1-vinylimidazoles” (1987)
